Experimental data taken from ChEMBL document CHEMBL3045452, “Behavioral responses of the diamondback moth, Plutella xylostella, to green leaf volatiles of Brassica oleracea subsp. capitata” (2000).
Active and inactive are the calls of the source. The rule behind the calls is not given here.

Assays:
Plutella xylostella [1] = experiment: Induction of response in unmated male Plutella xylostella (diamondback moth) assessed as landing moth level at 10 uL in presence of synthetic pheromone measured after 10 min by wind tunnel bioassays (Rvb hexane = 0%); type: functional
Method in brief: (§1)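 Wind tunnel 240 × 30 × 30 cm. Moths acclimatized in the room ≥3 h beforehand. Filter-paper dispenser (4 × 2 cm) hung 15 cm high, loaded with 10 µL of GLV, synthetic pheromone (Z11-16:Ald/Z11-16:Ac/Z11-16:OH 1:1:0.01), a 1:1 mix, or hexane. Two moths released per replicate and watched 10 min; 20 replicates (40 insects) per treatment. Hexane control run twice daily; one treatment per day, tunnel washed between treatments.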

Plutella xylostella [2] = experiment: Induction of response in unmated male Plutella xylostella (diamondback moth) assessed as flying moth level at 10 uL in presence of synthetic pheromone measured after 10 min by wind tunnel bioassays (Rvb hexane = 5%); type: functional; method in brief: as §1
Plutella xylostella [3] = experiment: Induction of response in mated female Plutella xylostella (diamondback moth) assessed as landing moth level at 10 uL measured after 10 min by wind tunnel bioassays (Rvb hexane = 0%); type: functional; method in brief: as §1
Plutella xylostella [4] = experiment: Induction of response in mated female Plutella xylostella (diamondback moth) assessed as flying moth level at 10 uL measured after 10 min by wind tunnel bioassays (Rvb hexane = 5%); type: functional; method in brief: as §1
Plutella xylostella [5] = experiment: Induction of response in unmated female Plutella xylostella (diamondback moth) assessed as landing moth level at 10 uL measured after 10 min by wind tunnel bioassays (Rvb hexane = 0%); type: functional; method in brief: as §1
Plutella xylostella [6] = experiment: Induction of response in unmated female Plutella xylostella (diamondback moth) assessed as flying moth level at 10 uL measured after 10 min by wind tunnel bioassays (Rvb hexane = 5%); type: functional; method in brief: as §1
Plutella xylostella [7] = experiment: Induction of response in mated male Plutella xylostella (diamondback moth) assessed as landing moth level at 10 uL measured after 10 min by wind tunnel bioassays (Rvb hexane = 0%); type: functional; method in brief: as §1
Plutella xylostella [8] = experiment: Induction of response in mated male Plutella xylostella (diamondback moth) assessed as flying moth level at 10 uL measured after 10 min by wind tunnel bioassays (Rvb hexane = 0%); type: functional; method in brief: as §1
Plutella xylostella [9] = experiment: Induction of response in unmated male Plutella xylostella (diamondback moth) assessed as landing moth level at 10 uL measured after 10 min by wind tunnel bioassays (Rvb hexane = 0%); type: functional; method in brief: as §1
Plutella xylostella [10] = experiment: Induction of response in unmated male Plutella xylostella (diamondback moth) assessed as flying moth level at 10 uL measured after 10 min by wind tunnel bioassays (Rvb hexane = 5%); type: functional; method in brief: as §1
Plutella xylostella [11] = experiment: Induction of response in mated female Plutella xylostella (diamondback moth) assessed as landing moth level at 10 uL in presence of synthetic pheromone measured after 10 min by wind tunnel bioassays (Rvb hexane = 0%); type: functional; method in brief: as §1
Plutella xylostella [12] = experiment: Induction of response in mated female Plutella xylostella (diamondback moth) assessed as flying moth level at 10 uL in presence of synthetic pheromone measured after 10 min by wind tunnel bioassays (Rvb hexane = 5%); type: functional; method in brief: as §1
Plutella xylostella [13] = experiment: Induction of response in unmated female Plutella xylostella (diamondback moth) assessed as landing moth level at 10 uL in presence of synthetic pheromone measured after 10 min by wind tunnel bioassays (Rvb hexane = 0%); type: functional; method in brief: as §1
Plutella xylostella [14] = experiment: Induction of response in unmated female Plutella xylostella (diamondback moth) assessed as flying moth level at 10 uL in presence of synthetic pheromone measured after 10 min by wind tunnel bioassays (Rvb hexane = 5%); type: functional; method in brief: as §1
Plutella xylostella [15] = experiment: Induction of response in mated male Plutella xylostella (diamondback moth) assessed as landing moth level at 10 uL in presence of synthetic pheromone measured after 10 min by wind tunnel bioassays (Rvb hexane = 0%); type: functional; method in brief: as §1
Plutella xylostella [16] = experiment: Induction of response in mated male Plutella xylostella (diamondback moth) assessed as flying moth level at 10 uL in presence of synthetic pheromone measured after 10 min by wind tunnel bioassays (Rvb hexane = 0%); type: functional; method in brief: as §1
Plutella xylostella [17] = experiment: Potentiation of synthetic pheromone attractant activity in female Plutella xylostella (diamondback moth) in cabbage field assessed as female moth attraction level using sticky traps baited with compound and synthetic pheromone at 1:1 ratio by field trapping method relative to synthetic pheromone alone; type: functional
Plutella xylostella [18] = experiment: Potentiation of synthetic pheromone attractant activity in female Plutella xylostella (diamondback moth) in cabbage field assessed as female moth attraction level using sticky traps baited with compound and synthetic pheromone at 1:1 ratio by field trapping method relative to compound alone; type: functional
Plutella xylostella [19] = experiment: Attractant activity in male Plutella xylostella (diamondback moth) in cabbage field assessed as moth capture level using sticky traps baited with compound by field trapping method; type: functional, organism-based
Plutella xylostella [20] = experiment: Potentiation of synthetic pheromone attractant activity in male Plutella xylostella (diamondback moth) in cabbage field assessed as moth capture level using sticky traps baited with compound and synthetic pheromone at 1:1 ratio by field trapping method relative to synthetic pheromone alone; type: functional

| SMILES | Activity (Plutella xylostella [1]) [%] | Activity (Plutella xylostella [2]) [%] | Activity (Plutella xylostella [3]) [%] | Activity (Plutella xylostella [4]) [%] | Activity (Plutella xylostella [5]) [%] | Activity (Plutella xylostella [6]) [%] | Activity (Plutella xylostella [7]) [%] | Activity (Plutella xylostella [8]) [%] | Activity (Plutella xylostella [9]) [%] | Activity (Plutella xylostella [10]) [%] | Activity (Plutella xylostella [11]) [%] | Activity (Plutella xylostella [12]) [%] | Activity (Plutella xylostella [13]) [%] | Activity (Plutella xylostella [14]) [%] | Activity (Plutella xylostella [15]) [%] | Activity (Plutella xylostella [16]) [%] | fold change (FC) (Plutella xylostella [17]) | fold change (FC) (Plutella xylostella [18]) | Activity (Plutella xylostella [19]) | Activity (Plutella xylostella [20]) [%] |
| --- | --- | --- | --- | --- | --- | --- | --- | --- | --- | --- | --- | --- | --- | --- | --- | --- | --- | --- | --- | --- |
| CCC/C=C/C=O | 85 | 90 | 50 | 55 | 15 | 20 | 15 | 20 | 20 | 30 | 50 | 50 | 20 | 25 | 25 | 25 |  |  |  |  |
| CCCCCCO [1-HEXANOL] | 70 | 75 | 20 | 15 | 5 | 5 | 5 | 0 | 5 | 15 | 25 | 25 | 5 | 5 | 10 | 5 |  |  |  |  |
| CCCCCC=O [HEXANAL] | 75 | 80 | 25 | 30 | 5 | 5 | 10 | 5 | 10 | 10 | 25 | 35 | 10 | 10 | 10 | 5 |  |  |  |  |
| CC/C=C\CCO [CIS-3-HEXENOL] | 80 | 85 | 40 | 40 | 15 | 10 | 10 | 0 | 15 | 25 | 45 | 40 | 20 | 10 | 20 | 15 |  |  |  |  |
| CC/C=C\CCOC(C)=O [(Z)-hex-3-en-1-yl acetate] | 95 | 100 | 55 | 60 | 25 | 20 | 20 | 30 | 25 | 40 | 60 | 65 | 30 | 25 | 35 | 35 | 6 | 3 | inactive | 20 |
| C=CC(O)CCC (stereo unspecified) | 60 | 65 | 20 | 10 | 5 | 0 | 5 | 0 | 10 | 20 | 20 | 35 | 5 | 0 | 10 | 5 |  |  |  |  |
| CCCCCCOC(C)=O [HEXYL ACETATE] | 55 | 60 | 10 | 5 | 0 | 5 | 5 | 0 | 5 | 10 | 15 | 20 | 0 | 5 | 5 | 0 |  |  |  |  |
